Results of several laboratories.
MAP3K7: Mitogen-activated protein kinase kinase kinase 7 (MAP3K7, Homo sapiens, UniProt O43318)
MAL12: Alpha-glucosidase MAL12 (MAL12, Saccharomyces cerevisiae S288c, UniProt P53341)
ADRA1A: Alpha-1A adrenergic receptor (ADRA1A, Homo sapiens, UniProt P35348)

`C#Cc1cnc(Nc2ccc(CO)cc2)nc1Nc1ccccc1C(=O)NC` gave a remaining activity of 76.9% (MAP3K7; enzyme activity, inhibitor; 1 µM).
The inhibition of `O=C1C[C@@H](c2ccc(O)cc2)Oc2cc(O)cc(O)c21` is reported as 26.5% (MAL12; enzyme activity, inhibitor, absorbance; 50 µM).
For `Nc1ncnc2c1ncn2[C@@H]1O[C@H](COP(=O)(O)OP(=O)(O)OP(=O)(O)O)[C@@H](O)[C@H]1O`, the Km was 410 µM (Hexokinase HKDC1 (Homo sapiens, UniProt Q2TB90); enzyme activity, substrate; pH 8).
The inhibition of `COc1cc2c3c(c1OC)-c1c(OC)ccc(NC(C)=O)c1CC3N(C)CC2` (stereo not shown) is reported as 10% (ADRA1A; ligand displacement, radioligand; 10 µM).
`C#Cc1cnc(Nc2ccc(CO)nc2)nc1Nc1ccccc1S(C)(=O)=NC#N` (stereo not shown) has a remaining activity of 50.4% (MAP3K7; enzyme activity, inhibitor; 1 µM).
`C1=C/COCc2cc(ccc2OCCN2CCCC2)Nc2nccc(n2)-c2cccc(c2)COC/1` has a remaining binding of 88% (Tyrosine-protein kinase Lyn (LYN, Homo sapiens, UniProt P07948); binding; 0.1 µM).
`CCCCC(=O)Nc1ccc(-c2ccc3ncn(CCC)c(=O)c3c2)cn1` gave a remaining binding of 87% (Serine/threonine-protein kinase tousled-like 2 (TLK2, Homo sapiens, UniProt Q86UE8); binding, competition with immobilised ligand; 0.5 µM).
With `O=C1C[C@@H](c2ccc(O)cc2)Oc2c(Br)c(O)c(Br)c(O)c21` the inhibition was 80.5% (MAL12; enzyme activity, inhibitor, absorbance; 50 µM).
With `CS(=O)(=NC#N)c1ccccc1Nc1nc(Nc2ccnc(CO)c2)ncc1Cl` (stereo not shown) the remaining activity was 80.5% (MAP3K7; enzyme activity, inhibitor; 1 µM).
For `COc1ccc2oc(-c3ccc4nc(N)oc4c3)c/c(=N\c3ccccc3NC(=O)CCN)c2c1`, the remaining binding was 99% (Bone morphogenetic protein receptor type-1B (BMPR1B, Homo sapiens, UniProt O00238); binding; 1 µM).
The inhibition of `C#Cc1cc(-c2cc(Nc3nc(N[C@@H](C)c4ccc(F)cn4)ncc3Cl)n[nH]2)ccc1C=O` is reported as 35% (Mitotic checkpoint serine/threonine-protein kinase BUB1 (BUB1, Homo sapiens, UniProt O43683); enzyme activity, inhibitor; 0.2 µM).
`O=c1cc(-c2ccc(O)c(O)c2)oc2c(Br)c(O)c(Br)c(O)c12` has an inhibition of 95.1% (MAL12; enzyme activity, inhibitor, absorbance; 50 µM).
For `COc1cc2c3c(c1OC)-c1c(OC)ccc(-c4ccc(C#N)cc4)c1CC3N(C)CC2` (stereo not shown), the inhibition was 83% (ADRA1A; ligand displacement, radioligand; 10 µM).
